Compounds with a hit are over-represented: about 3.4% of the library has one in this group of screens.
DTT redox prof = compounds producing H2O2 with reducing agent – biochemical, NIH compound library profiling, artefact control for MLSCN library redox annotation, primary screen. DTT-dependent redox cycling H2O2, phenol red/HRP absorbance; 100% = 100 µM peroxide control, 0% = buffer. activation, % at 10 µM. 0.03% of 200,000 active. AID 878, 2007;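 active means activation of at least 50% relative to the plate's high and low controls in the primary single-dose screen; inactive means activation below 50%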;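 further: compound incubated with DTT at 0.8 mM final as the reducing agent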
ROMK mod = ROMK potassium channel modulators, primary screen, cell-based, thallium flux, MLSMR library. ATP-sensitive inward rectifier potassium channel 1 (Homo sapiens), P48048. Tet-inducible ROMK, thallium flux fluorescence; actives lie on both sides. B-score at 10 µM. 2% of 130,000 active;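 active means signal ratio slope over the read window, or its plate-corrected B-score, at least 3 SD from the plate mean, either direction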;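 further: B-score of the F/F0 ratio slope over 7 to 12 s after thallium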
p97 inhibitor = inhibitors of human p97 ATPase, primary screen, biochemical | Transitional endoplasmic reticulum ATPase (Homo sapiens), P55072 | recombinant p97 ATPase, Kinase-Glo ATP luminescence, 3 h | inhibition, % at 8 µM | 0.42% of 220,000 active | AID 1481, 2009; in the data active means inhibition above about 15%;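 further: 0% = DMSO vehicle and 100% = wells lacking enzyme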
PKD1 inh = inhibitors of human PKD1 kinase, biochemical, fluorescence polarization. Serine/threonine-protein kinase D1 (Homo sapiens), Q15139. PKD1 kinase fluorescence polarization assay. inhibition, % (no concentration beside the values). 0.056% of 200,000 active. AID 797, 2007; in the data active means inhibition above about 50%
KCC2 mod = KCC2 cotransporter modulators, thallium flux, primary screen, cell-based, HEK293 KCC2, FluoZin-2 fluorescence, MLSMR; 2.2% of 190,000 active; B-score of Tl+ flux slope (higher = more flux/activation; lower = inhibition) at 10 µM; Solute carrier family 12 member 5 (Homo sapiens), Q9H2X9; KCC2 cells, thallium flux FluoZin-2 fluorescence;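 active means thallium flux slope and its plate-corrected score both differing from the plate sample mean at a set confidence after two filtering rounds, in either direction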;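 further: slope of fluorescence scaled to starting intensity during 10 to 20 s after thallium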
Target sequence (Q9H2X9 whole entry, looked up): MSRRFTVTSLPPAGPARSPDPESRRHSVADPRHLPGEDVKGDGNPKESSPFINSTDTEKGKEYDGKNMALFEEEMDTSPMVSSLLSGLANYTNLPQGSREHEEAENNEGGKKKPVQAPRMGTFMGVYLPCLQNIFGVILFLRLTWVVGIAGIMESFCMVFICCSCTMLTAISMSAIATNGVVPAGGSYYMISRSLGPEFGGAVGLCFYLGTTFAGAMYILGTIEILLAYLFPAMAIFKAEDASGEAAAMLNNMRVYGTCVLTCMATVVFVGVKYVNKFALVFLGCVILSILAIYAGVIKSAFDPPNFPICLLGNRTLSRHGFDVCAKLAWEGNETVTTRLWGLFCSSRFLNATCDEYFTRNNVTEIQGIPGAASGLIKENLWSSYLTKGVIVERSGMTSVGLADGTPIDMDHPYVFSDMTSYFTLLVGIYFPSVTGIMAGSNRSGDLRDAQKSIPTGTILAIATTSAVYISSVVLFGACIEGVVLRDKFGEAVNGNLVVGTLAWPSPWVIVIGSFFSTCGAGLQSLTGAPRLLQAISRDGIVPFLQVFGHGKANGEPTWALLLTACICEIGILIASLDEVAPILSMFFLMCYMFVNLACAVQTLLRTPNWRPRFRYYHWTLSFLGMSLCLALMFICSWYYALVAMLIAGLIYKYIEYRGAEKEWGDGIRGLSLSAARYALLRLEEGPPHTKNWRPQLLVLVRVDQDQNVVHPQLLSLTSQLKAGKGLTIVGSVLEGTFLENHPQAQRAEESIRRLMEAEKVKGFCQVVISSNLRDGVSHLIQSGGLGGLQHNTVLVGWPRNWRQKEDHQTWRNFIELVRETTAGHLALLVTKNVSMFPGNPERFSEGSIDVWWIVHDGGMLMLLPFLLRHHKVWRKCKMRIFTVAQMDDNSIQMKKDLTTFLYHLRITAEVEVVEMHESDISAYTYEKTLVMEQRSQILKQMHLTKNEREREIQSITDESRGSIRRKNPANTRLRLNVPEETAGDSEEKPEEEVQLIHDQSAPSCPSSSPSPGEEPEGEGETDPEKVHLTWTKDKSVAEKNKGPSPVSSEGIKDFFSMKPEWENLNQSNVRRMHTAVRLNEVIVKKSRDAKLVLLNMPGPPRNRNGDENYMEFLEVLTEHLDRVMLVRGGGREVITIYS
MDM2 E3 inh = MDM2-luciferase reporter signal enhancers, primary screen, MDM2 E3 ligase inhibitor project, cell-based, luminescence, 1536-well | E3 ubiquitin-protein ligase Mdm2 (Homo sapiens), Q00987 | cell-based MDM2 ubiquitination luciferase reporter, 2 h; 0 = plate control, 100 = twice control, blank-subtracted | signal enhancement, % at 5 µM | 0.11% of 210,000 active | AID 1230, 2008;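 active means signal enhancement of 30% or more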;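 further: luminescence tracks abundance of the self-degrading MDM2-luciferase fusion protein; higher signal means inhibition of MDM2 E3 ligase activity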
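Assay system: stable mammalian line carrying autodegrading MDM2–luciferase fusion reporter; amount: 2000 cells seeded into each well; buffer or medium: DMEM; benchmarks: plate control and blank wells; signal: luciferase luminescence; timing: 2 h compound exposure at 37 °C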
KCC2 sec1 = KCC2 modulators in sodium-free buffer, confirmation, cell-based, HEK293 KCC2, thallium flux, secondary assay; shares compounds with KCC2 mod; FluoZin2 fluorescence; hits give high values; normalised thallium flux (F/F0 slope) at 10 µM; 15% of 3,700 active;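 active means thallium flux slope above the same plate's solvent-only control mean plus 3 SD; inconclusive means the two replicate wells disagree; inactive means no significant difference from solvent-only control wells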
KCC2 bumet counter = thallium flux persisting under bumetanide in KCC2 cells, confirmation, counter-screen for KCC2 modulator project, cell-based, HEK293 KCC2, FluoZin2, secondary assay 3. shares compounds with KCC2 mod. HEK293-KCC2 + bumetanide/ouabain; hits give high values. normalized thallium flux at 10 µM. 49% of 3,700 active. AID 1714, 2009;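 active means thallium entry rate above the same plate's blocked-transporter control wells by more than 3 SD; inconclusive means the two repeat wells disagree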;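 further: raw slope of fluorescence over initial fluorescence between 10 and 20 s after thallium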
KCC2 sec2 = KCC2 modulators without ouabain present, confirmation, cell-based, HEK293 KCC2, thallium flux, FluoZin2, secondary assay 2; shares compounds with KCC2 mod; thallium flux FluoZin2 fluorescence; actives lie on both sides; F/F0 rise rate, 10–20 s post-thallium; normalized thallium flux at 10 µM; 23% of 3,700 active;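 active means thallium flux slope more than 3 SD above or below the plate's solvent-only control mean, mostly below; inconclusive means the two repeat wells disagreed; inactive means no significant shift from solvent-only controls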;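 further: raw slope with 0.1% DMSO as baseline and bumetanide as block control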
HEK293 Tl flux = thallium flux modulation in parental HEK cells, confirmation, counter-screen for KCC2 modulator project, cell-based, counterscreen 1; 46% of 3,700 active; AID 1716, 2009; thallium flux rate (normalised fluorescence) at 10 µM; shares compounds with KCC2 mod; HEK293 parental cells, thallium flux FluoZin2, ouabain; baseline-ratio fluorescence slope, 10–20 s after thallium;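 active means thallium flux rate significantly above the same plate's solvent-only control wells, beyond their mean plus 3 SD; inconclusive means the two replicate wells gave conflicting results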
KCC2 ouabain = KCC2 inhibitors and activators, ouabain retest, confirmation, HEK-KCC2 cells. AID 1717, 2009. raw Tl+ flux slope (below DMSO = inhibition, above = activation) at 10 µM. HEK293-KCC2, thallium flux FluoZin2 fluorescence; bidirectional: low = inhibitor, high = activator. 48% of 3,700 active. shares compounds with KCC2 mod;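 active means thallium flux slope beyond 3 SD from same-plate DMSO control mean in most replicates, usually higher, sometimes lower; inconclusive means repeat tests gave conflicting results; inactive means no significant difference from controls in most replicates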;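 further: slope of initial-normalized fluorescence between seconds 10 and 20 after thallium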
HEK293 Tl flux2 = native HEK Tl+ uptake effects, second counter-screen – HEK cells, counterscreen 2, counter-screen for KCC2 modulator project, confirmation. 33% of 3,700 active. thallium flux slope at 10 µM. AID 1718, 2009. shares compounds with KCC2 mod. HEK293 parental, thallium flux FluoZin-2 fluorescence slope;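 active means thallium flux slope above the same plate's solvent-control mean plus 3 SD in both duplicate wells; inconclusive means duplicate wells that disagreed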;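 further: run without ouabain in cells lacking the KCC2 cotransporter; slope of fluorescence scaled to its starting value between 10 and 20 s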
The depositor's hits bear a star; ? = inconclusive; / = no result given.

SMILES	DTT redox prof	ROMK mod	p97 inhibitor	PKD1 inh	KCC2 mod	MDM2 E3 inh	KCC2 sec1	KCC2 bumet counter	KCC2 sec2	HEK293 Tl flux	KCC2 ouabain	HEK293 Tl flux2
CCC(Sc1nc(C)cc(=O)[nH]1)C(=O)Nc1nc(-c2ccccc2)cs1 (stereo not given)	0	/	6	-7	-5.3*	-16	0.0046	0.0055	0.021*	0.006*	0.012*	0.0097
CCc1cc2cc(C)cc(C)c2[nH]c1=S	1	0.023	2	-6	124*	-3	0.0068	0.024*	0.11*	0.11*	0.086*	0.11*
CC1Cc2ccccc2N1C(=O)COC(=O)c1cccnc1Cl (stereo not given)	2	/	3	-5	-4*	-10	0.0071	0.0061	0.027	0.0064	?	?
COc1ccccc1N1C(=S)N=C(Nc2c(C)cccc2C)C12CCCC2	/	/	-11	/	6.2*	1	0.011	0.048*	0.035	0.015*	0.025	0.012*
Cc1ccc2nc3c(cc2c1)CN(Cc1ccco1)C(=NCC1CCCO1)S3 (stereo not given)	3	/	2	0	3*	-10	0.0067	?	0.033	0.0075	0.019	0.011
COc1ccccc1N1CCN(C(=S)NC(=O)/C=C/c2ccccc2)CC1	/	-0.99	-3	/	6.7*	-15	0.0059	0.011*	0.034	0.014*	?	0.014*
COC(=O)c1nc2n(n1)C(c1cccc(Cl)c1)C1=C(CC(C)(C)CC1=O)N2 (stereo not given)	-1	/	4	-7	/	-5	/	/	/	/	/	/
CC(C)Oc1ccc(/C=N/NC(=O)C(CSCc2ccccc2)NC(=O)c2ccc([N+](=O)[O-])cc2)cc1 (stereo not given)	0	/	0	2	0.93	4	/	/	/	/	/	/
Cc1nnsc1C(=O)NNC(=O)c1ccc(C(F)(F)F)cc1	/	/	6	/	-0.018	-10	/	/	/	/	/	/

Bioassay records from PubChem.
